EBNA-1 inh: EBNA-1 DNA-binding inhibitors, primary screen, biochemical, fluorescence polarization | inhibition, % at 14.8 µM | 300,000 compounds, 0.34% hits; in the data active = inhibition above about 28%
UBC13 polyUb: UBC13 polyubiquitin chain formation inhibitors, primary screen, biochemical, TR-FRET, uHTS; Ubiquitin-conjugating enzyme E2 N (Homo sapiens), P61088; inhibition, % at 20 µM; 330,000 compounds, 0.47% hits; in the data active = inhibition above about 45%, passing the limit was not always enough
Target sequence (P61088 whole entry, looked up): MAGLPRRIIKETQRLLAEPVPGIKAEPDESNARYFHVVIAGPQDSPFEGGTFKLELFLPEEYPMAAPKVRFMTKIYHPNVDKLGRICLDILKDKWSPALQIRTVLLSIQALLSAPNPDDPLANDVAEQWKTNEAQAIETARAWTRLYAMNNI
ZTA DNA inh: counter-screen for EBNA-1 inhibitors: inhibitors of Epstein-Barr virus ZTA; 320,000 compounds, 0.15% hits; AID 2234; inhibition, % at 11 µM; P03206; ZTA-DNA binding, fluorescence polarization; in the data active = inhibition above about 33%
Target sequence (P03206 whole entry, looked up): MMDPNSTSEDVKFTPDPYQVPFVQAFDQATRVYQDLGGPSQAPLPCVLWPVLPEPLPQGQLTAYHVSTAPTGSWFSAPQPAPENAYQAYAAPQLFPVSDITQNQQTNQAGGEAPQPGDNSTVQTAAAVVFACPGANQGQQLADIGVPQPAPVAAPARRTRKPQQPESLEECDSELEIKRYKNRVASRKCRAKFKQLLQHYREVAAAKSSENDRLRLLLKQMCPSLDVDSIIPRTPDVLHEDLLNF
Apaf-1 inh: inhibitors of human Apaf-1 apoptosome, primary screen, biochemical, DEVD-Rh110 fluorescence, uHTS; Apoptotic protease-activating factor 1 (Homo sapiens), O14727; reconstituted apoptosome caspase-3 activity; inhibition, % at 20 µM; 330,000 compounds, 0.71% hits; AID 489030, 2010; active = inhibition of at least 40% at 20 µM;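 also: plate controls were DMSO wells for no effect and DEVD-CHO caspase inhibitor wells for full effect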
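Material: reconstituted apoptosome with Apaf-1, cytochrome c, caspase-9, procaspase-3, dATP / Buffer or medium: pH 7.5 Hepes buffer with CHAPS, BSA, DTT / Also added: cytochrome c with DEVD-Rh110 / Schedule: compound with Apaf-1, dATP, procaspase-3 30 min, then 50 min reaction, room temperature / Technique: rhodamine 110 fluorescence at Ex 480/Em 540 nm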
M18AAP inhibitor: PfM18AAP inhibitors, malaria aminopeptidase, primary screen, biochemical, QFRET, recombinant enzyme. AID 1822, 2009. inhibition, % at 7.35 µM. 290,000 compounds, 1.2% hits. M18 aspartyl aminopeptidase (Plasmodium falciparum 3D7). H-Glu-NHMec fluorogenic cleavage;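 active = inhibition above the campaign mean inhibition over all tested compounds plus 3 SD, cut at about 28% in these data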;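 also: 0% = plate median of test compound wells and 100% = 2 mM ZnCl2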
PfGluPho inh: PfG6PD enzyme inhibitors, primary screen, biochemical, fluorescence intensity, uHTS; 350,000 compounds, 0.78% hits; AID 504690, 2011; glucose-6-phosphate dehydrogenase-6-phosphogluconolactonase (Plasmodium falciparum 3D7); PfGluPho enzyme, NADPH resazurin-diaphorase fluorescence; inhibition, % at 20 µM;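 active = inhibition reaching at least a set limit at 20 µM in the primary screen, cut at about 59% in these data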;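 also: 0% = DMSO wells with substrate and 100% = DMSO wells lacking glucose-6-phosphate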
PfG6PD confirm: PfG6PD inhibitors, hit retest, confirmation, biochemical, fluorescence intensity, single concentration | shares compounds with PfGluPho inh | recombinant PfGluPho, NADPH-diaphorase-resazurin fluorescence | inhibition, % at 20 µM | 2,400 compounds, 34% hits | AID 504753, 2011;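 active = inhibition of at least 50% at 20 µM in any single replicate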;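 also: 0% = DMSO with substrate and 100% = DMSO lacking glucose-6-phosphate substrate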
Diaph ctr 10uM: diaphorase inhibitors and chemical oxidizers, confirmation, counter-screen for P. falciparum G6PD inhibitor project, biochemical, fluorescence intensity, 10 µM NADPH; shares compounds with PfGluPho inh; diaphorase-coupled resazurin reduction, NADPH 10 uM; inhibition, % at 20 µM; 820 compounds, 39% hits; AID 504862, 2011;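 active = average inhibition reaching 50% or more with the compound at 20 µM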;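 also: resorufin red fluorescence formed as diaphorase reduces resazurin using NADPH; 0% = DMSO with enzyme and 100% = DMSO without enzyme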
Diaph ctr 30uM: diaphorase inhibitors and chemical oxidizers, confirmation, counter-screen for P. falciparum G6PD inhibitor project, biochemical, fluorescence intensity, 30 µM NADPH. shares compounds with PfGluPho inh. Diaphorase/resazurin coupled assay, resorufin fluorescence. inhibition, % at 20 µM. AID 504863, 2011. 820 compounds, 29% hits;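 active = inhibition averaging 50% or more, tested at 20 µM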;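 also: 0% = DMSO with enzyme and 100% = DMSO wells lacking diaphorase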
Numbers without * were called inactive; · = not tested or not shown; ! = repeats disagree. In the library only some 2.9% were active in any assay of this set; here they are far more common.

SMILES	EBNA-1 inh	UBC13 polyUb	ZTA DNA inh	Apaf-1 inh	M18AAP inhibitor	PfGluPho inh	PfG6PD confirm	others
CN(C(=O)COC(=O)C12CC3CC(CC(Cl)(C3)C1)C2)c1ccccc1	·	25	·	8	·	-2	·
Cc1ccc(S(=O)(=O)Nc2cccc3c2O[C@H](CN(C)Cc2ccccc2)[C@@H](C)CN([C@H](C)CO)C3=O)cc1	·	-9	·	10	·	-12	·
O=C(Nc1ccc2nc(-c3ccc(Br)o3)[nH]c2c1)c1ccco1	2	-17	-8	-6	1	70*	28
Cc1cc(C(=O)Nc2ccc(N3CCCC3)c(Cl)c2)ccc1[N+](=O)[O-]	1	-15	-6	22	-6	67*	2
COc1ccc(N=C2C(=S)N(c3ccc(OC)cc3)C(=NS(=O)(=O)c3ccccc3)N2c2ccccc2)cc1	·	·	·	·	·	84*	68*	Diaph ctr 10uM=-26;Diaph ctr 30uM=-16
CCn1c(SCC(=O)Nc2ccc(C)cc2)nnc1-c1cnccn1	-4	-6	1	2	-2	68*	16
O=c1c2ccccc2sn1-c1ccc(Cl)cc1Cl	·	·	·	·	·	129*	109*	Diaph ctr 10uM=-4;Diaph ctr 30uM=2
CCN(CC(=O)Nc1ccc(NC(C)=O)cc1)C(=O)COc1ccc(C(=O)c2ccccc2)cc1	-3	7	-8	-2	-3	-7	·
COc1ccccc1Nc1nc(N)nc(CSC(=S)N2CC(C)CC(C)C2)n1 (stereo unspecified)	-6	3	-15	20	-7	28	·
COc1ccccc1/C=N/NC(=O)CC(=O)NCc1ccccc1	-2	-1	-6	-5	2	105*	86*	Diaph ctr 10uM=93*;Diaph ctr 30uM=82*
CC(=NNC(=O)CSCC(=O)NN=C(C)c1ccccc1)c1ccccc1	·	·	·	·	·	-13	·
Cc1ccc(C(C[N+](=O)[O-])c2c(N)n(C)c(=O)n(C)c2=O)cc1 (stereo unspecified)	-5	-9	8	-8	18	16	·
Cc1cc(C)c(SSc2nnnn2-c2ccccc2)c(C)c1	·	·	·	·	·	113*	40
CC(=O)Nc1ccc(S(=O)(=O)NCc2ccc(C(=O)NC(C)c3ccccc3)cc2)cc1 (stereo unspecified)	3	-6	-11	-17	-8	-3	·
Cc1cc2c(=O)[nH]cnc2s1	-14	0	-4	-35	-1	0	·
COc1cc2c(cc1OC)C(C1C(=O)CC(C)CC1=O)N(C(=O)CCl)CC2 (stereo unspecified)	13	2	25	-8	-4	28	·
Cc1ccc(C(=O)COC(=O)CCNS(=O)(=O)c2ccccc2F)cc1	·	8	·	3	·	-17	·
CC(OC(=O)CSc1ccc([N+](=O)[O-])cc1)C(=O)NCc1ccccc1 (stereo unspecified)	-20	-12	-6	6	·	66*	-24
COc1ccc(N2C(=O)/C(=C/c3cccs3)NC2=S)cc1	-5	11	5	2	7	79*	64*	Diaph ctr 10uM=-16;Diaph ctr 30uM=-8
CC1CCN(c2ccc(C(=O)Nc3ccc4c(c3)OCO4)cc2[N+](=O)[O-])CC1	10	-28	-14	9	3	62*	-13
CCNCC(=O)N1c2ccccc2CCc2ccc(NC(C)=O)cc21	3	7	6	3	6	-13	·
CCC(C)(C)c1nnc(NC(=O)C2CCN(C(=O)c3ccco3)CC2)s1	-3	4	-8	6	28	79*	61*	Diaph ctr 10uM=-37;Diaph ctr 30uM=-15
O=C(Nc1ccc(N2CCCCC2)cc1)c1ccccc1	-6	4	-2	-6	5	11	·
CC1(C)Cc2c(c(-c3ccco3)nc3sc4c(NCCCO)ncnc4c23)CO1	-2	6	-8	0	-24	60*	9
c1ccc2[nH]c(Cn3nnc4ccccc43)nc2c1	12	0	-18	-11	·	-7	·

Screening results from PubChem.
